From publication PMC10439066 (Drugs in R&D, 2023)
Substitutions are numbered along the chain they refer to.

Experiments:
androgen receptor = details: cited from earlier work
estrogen receptor = details: cited from earlier work
AKR1C3 = molecular target: T1, AKR1C3 (Homo sapiens, UniProt P42330); assay: AKR1C3 biochemical assay; details: in vitro
T1 sequence (P42330 1-323): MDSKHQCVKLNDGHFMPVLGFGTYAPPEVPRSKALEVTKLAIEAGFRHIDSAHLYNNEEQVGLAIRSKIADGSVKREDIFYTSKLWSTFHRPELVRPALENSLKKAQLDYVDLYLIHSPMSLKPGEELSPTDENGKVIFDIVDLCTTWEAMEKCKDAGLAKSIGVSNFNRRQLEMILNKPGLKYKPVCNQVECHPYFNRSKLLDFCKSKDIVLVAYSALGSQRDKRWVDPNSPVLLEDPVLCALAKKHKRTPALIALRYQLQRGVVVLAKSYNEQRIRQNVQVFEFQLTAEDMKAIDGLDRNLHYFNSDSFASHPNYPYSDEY

female monkeys = assay: Repeat-dose in vivo toxicity study, monkey; parameters: species or system cynomolgus macaque monkeys (Macaca fascicularis); details: cynomolgus monkey
[1] = tested on: adult premenopausal women with endometriosis-related pain symptoms; assay: AKRENDO1 phase IIa trial, liver laboratory parameters; assay type: in vivo, human
In short: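 Over 12 weeks of oral dosing or placebo, ALT, AST, total bilirubin and INR were measured at all visits except visit 2. Baseline was the last value before treatment start (visit 3, otherwise screening). Suspected liver injury was worked up per FDA 2009 DILI guidance. Severity was graded by DILI Expert Working Group criteria and causality by RUCAM. Post-baseline ALT was classed by ULN multiples.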

BSEP (vesicle assay) = BSEP (vesicle assay) (Homo sapiens, UniProt O95342); assay: Transporter inhibition, vesicle assay; assay type: in vitro ADME; details: read-out: Inhibition characteristics in vitro IC50
Sequence of BSEP (vesicle assay) (O95342 whole entry): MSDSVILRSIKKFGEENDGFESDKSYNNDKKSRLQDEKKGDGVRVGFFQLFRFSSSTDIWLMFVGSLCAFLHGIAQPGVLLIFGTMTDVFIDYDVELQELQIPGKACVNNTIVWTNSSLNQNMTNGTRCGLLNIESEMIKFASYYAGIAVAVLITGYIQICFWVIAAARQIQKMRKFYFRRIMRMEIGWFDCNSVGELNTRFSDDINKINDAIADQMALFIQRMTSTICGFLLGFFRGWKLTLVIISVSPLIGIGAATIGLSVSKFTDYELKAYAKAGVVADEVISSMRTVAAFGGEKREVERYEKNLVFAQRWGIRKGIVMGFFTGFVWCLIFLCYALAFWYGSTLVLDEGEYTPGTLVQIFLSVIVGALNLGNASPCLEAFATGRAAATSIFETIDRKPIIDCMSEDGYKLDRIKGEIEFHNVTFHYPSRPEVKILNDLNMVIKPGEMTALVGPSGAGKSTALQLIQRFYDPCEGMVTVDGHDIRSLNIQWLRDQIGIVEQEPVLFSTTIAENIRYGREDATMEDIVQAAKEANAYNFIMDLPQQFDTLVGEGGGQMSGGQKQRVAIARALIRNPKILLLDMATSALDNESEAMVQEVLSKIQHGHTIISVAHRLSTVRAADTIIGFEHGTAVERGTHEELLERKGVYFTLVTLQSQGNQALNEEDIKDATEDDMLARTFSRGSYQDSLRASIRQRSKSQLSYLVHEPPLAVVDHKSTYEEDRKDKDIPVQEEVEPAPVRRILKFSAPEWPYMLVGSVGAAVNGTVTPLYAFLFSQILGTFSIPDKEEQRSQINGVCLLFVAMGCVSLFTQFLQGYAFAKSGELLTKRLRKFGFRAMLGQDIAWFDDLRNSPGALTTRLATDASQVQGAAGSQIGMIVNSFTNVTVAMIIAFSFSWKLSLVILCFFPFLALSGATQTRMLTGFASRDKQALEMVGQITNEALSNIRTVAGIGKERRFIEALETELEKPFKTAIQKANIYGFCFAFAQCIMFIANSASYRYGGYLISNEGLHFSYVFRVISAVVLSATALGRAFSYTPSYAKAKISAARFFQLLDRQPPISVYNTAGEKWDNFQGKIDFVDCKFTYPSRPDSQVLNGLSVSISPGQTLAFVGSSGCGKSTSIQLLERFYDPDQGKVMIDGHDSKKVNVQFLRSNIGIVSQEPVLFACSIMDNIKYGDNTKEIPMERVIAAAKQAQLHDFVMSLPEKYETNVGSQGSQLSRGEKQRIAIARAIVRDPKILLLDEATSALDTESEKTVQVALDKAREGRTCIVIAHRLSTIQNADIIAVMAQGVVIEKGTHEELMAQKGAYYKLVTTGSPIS

progesterone receptor = details: cited from earlier work
recombinant human AKR1C1 = molecular target: T2, recombinant human AKR1C1 (Homo sapiens, UniProt Q04828); assay: Related enzyme screen; assay type: biochemical; details: preclinical screen
T2 sequence (Q04828 1-323): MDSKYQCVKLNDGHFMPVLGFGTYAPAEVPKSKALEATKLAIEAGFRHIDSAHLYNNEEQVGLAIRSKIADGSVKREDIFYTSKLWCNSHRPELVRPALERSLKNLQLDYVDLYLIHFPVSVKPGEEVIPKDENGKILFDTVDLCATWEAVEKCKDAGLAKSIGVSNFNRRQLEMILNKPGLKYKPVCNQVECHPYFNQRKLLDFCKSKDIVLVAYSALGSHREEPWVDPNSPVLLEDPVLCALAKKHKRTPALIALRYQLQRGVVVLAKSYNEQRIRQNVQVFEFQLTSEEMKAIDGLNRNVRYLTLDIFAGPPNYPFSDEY

endometriotic lesions = details: cited from earlier work
female rats = assay: Repeat-dose in vivo toxicity study, rat; parameters: species or system Wistar strain); details: up to highest tested dose of 70 mg/kg, 13 weeks, Bayer data on file
recombinant human AKR1C2 = molecular target: T3, recombinant human AKR1C2 (Homo sapiens, UniProt P52895); assay: Related enzyme screen; assay type: biochemical; details: preclinical screen
T3 sequence (P52895 1-323): T2 sequence (Q04828 1-323) with T38V, R47H, L54V, C87S, V151M, R170H, Q172L

[2] = tested on: healthy pre- and postmenopausal women; details: cited from earlier work
[3] = 3 mg OD n = 11, largest value per participant
[4] = 3 mg OD n = 11, treatment-emergent
[5] = 10 mg OD n = 31, largest value per participant
[6] = 10 mg OD n = 31, treatment-emergent
[7] = 30 mg BID n = 11, largest value per participant
[8] = 30 mg BID n = 11, treatment-emergent
[9] = 30 mg OD n = 10, largest value per participant
[10] = 30 mg OD n = 10, treatment-emergent
[11] = 60 mg BID n = 27, largest value per participant
[12] = 60 mg BID n = 27, treatment-emergent

## CN(CCC(=O)O)C(=O)c1ccc2c(c1)CC[C@@H]1[C@@H]2CC[C@]2(C)C(c3cncc(F)c3)=CC[C@@H]12 [BAY1128688]
Androgen receptor
  agonism or antagonism: no relevant agonism or antagonism
Estrogen receptor
  agonism or antagonism: no relevant agonism or antagonism
AKR1C3
  IC50: < 2 nM
Female monkeys
  Increase in liver transaminases in animal toxicology study: Not observed in cynomolgus monkey animal toxicology study with BAY1128688
  Isolated increase in serum bilirubin in animal toxicology study: Observed in cynomolgus monkey animal toxicology study with BAY1128688
[1]; [3]
  ALT > 2 × ULN and ≤3 × ULN: 0 n (%)
  ALT > 3 × ULN and ≤5 × ULN: 0 n (%)
  ALT > 5 × ULN and ≤8 × ULN: 0 n (%)
  ALT > 8 × ULN: 0 n (%)
  AST > 3 × ULN and ≤5 × ULN: 0 n (%)
  AST > 8 × ULN: 0 n (%)
[1]; [4]
  ALT, total number of participants with > 2 × ULN: 0 n (%)
  AST, total number of participants with > 2 × ULN: 0 n (%)
  Bilirubin in serum > 2 × ULN: 0 n (%)
[1]; [5]
  ALT > 2 × ULN and ≤3 × ULN: 1 (3.2) n (%)
  ALT > 3 × ULN and ≤5 × ULN: 0 n (%)
  ALT > 5 × ULN and ≤8 × ULN: 0 n (%)
  ALT > 8 × ULN: 0 n (%)
  AST > 3 × ULN and ≤5 × ULN: 0 n (%)
  AST > 8 × ULN: 0 n (%)
[1]; [6]
  ALT, total number of participants with > 2 × ULN: 1 (3.2) n (%)
  AST, total number of participants with > 2 × ULN: 0 n (%)
  Bilirubin in serum > 2 × ULN: 0 n (%)
[1]; [7]
  ALT > 2 × ULN and ≤3 × ULN: 0 n (%)
  ALT > 3 × ULN and ≤5 × ULN: 0 n (%)
  ALT > 5 × ULN and ≤8 × ULN: 0 n (%)
  ALT > 8 × ULN: 0 n (%)
  AST > 3 × ULN and ≤5 × ULN: 0 n (%)
  AST > 8 × ULN: 0 n (%)
[1]; [8]
  ALT, total number of participants with > 2 × ULN: 0 n (%)
  AST, total number of participants with > 2 × ULN: 0 n (%)
  Bilirubin in serum > 2 × ULN: 0 n (%)
[1]; [9]
  ALT > 2 × ULN and ≤3 × ULN: 0 n (%)
  ALT > 3 × ULN and ≤5 × ULN: 2 (20.0) n (%)
  ALT > 5 × ULN and ≤8 × ULN: 0 n (%)
  ALT > 8 × ULN: 1 (10.0) n (%)
  AST > 3 × ULN and ≤5 × ULN: 0 n (%)
  AST > 8 × ULN: 1 (10.0) n (%)
[1]; [10]
  ALT, total number of participants with > 2 × ULN: 3 (30.0) n (%)
  AST, total number of participants with > 2 × ULN: 1 (10.0) n (%)
  Bilirubin in serum > 2 × ULN: 1 (10.0) n (%)
[1]; [11]
  ALT > 2 × ULN and ≤3 × ULN: 1 (3.7) n (%)
  ALT > 3 × ULN and ≤5 × ULN: 3 (11.1) n (%)
  ALT > 5 × ULN and ≤8 × ULN: 1 (3.7) n (%)
  ALT > 8 × ULN: 1 (3.7) n (%)
  AST > 3 × ULN and ≤5 × ULN: 2 (7.4) n (%)
  AST > 8 × ULN: 1 (3.7) n (%)
[1]; [12]
  ALT, total number of participants with > 2 × ULN: 6 (22.2) n (%)
  AST, total number of participants with > 2 × ULN: 3 (11.1) n (%)
  Bilirubin in serum > 2 × ULN: 2 (7.4) n (%)
[1]; AKRENDO1
  Dose-dependency of increase in liver transaminases up to liver injury: Risk increased with dose, but extent of ALT increase/liver injury not directly correlated with exposure
  Dose-dependency of isolated increase in serum bilirubin: Directly correlated with exposure
  Timing of increase in liver transaminases up to liver injury: >8 weeks of exposure to BAY1128688
[1]; after end of treatment
  time to restoration of normal ALT levels: up to 3 months
[1]; all dose groups
  participants with ALT increase > 5 × ULN: Three
[1]; all dose groups, 90 exposed
  participants with increased ALT > 3 × ULN: eight
[1]; at around 12 weeks of treatment
  hepatotoxicity (elevations in serum ALT): Dose-/exposure-dependent hepatotoxicity was observed
BSEP (vesicle assay)
  IC50: 3.6 µM
Progesterone receptor
  agonism or antagonism: no relevant agonism or antagonism
Recombinant human AKR1C1
  activity against related enzyme: no relevant activity
Endometriotic lesions
  effect on endometriotic lesions compared with vehicle group: reduced endometriotic lesions
  ovarian cyclicity after treatment: remained unchanged
Female rats
  hepatotoxicity: No hepatotoxicity was observed
Recombinant human AKR1C2
  activity against related enzyme: no relevant activity
[2]; 90 mg OD and 60 mg BID, 2 weeks
  increases in ALT or AST: no increases
[2]; exploratory evaluation of bile acids
  influence on bile acid metabolism: did not indicate any influence
[2]; healthy premenopausal women, up to 60 mg BID for 28 days
  ovarian cycles: normal ovarian cycles were maintained
[2]; multiple doses
  serum androsterone: dose-dependent increase
